Source: PubChem BioAssay (Broad Institute)
A1 apoptosis 2: A1 inhibitors via caspase activation, primary screen, cell-based, luminescence, HTS, two replicates; MEF A1-2A-BIM cells, caspase-Glo luminescence, 3 h; percent of clofoctol response, DMSO zero; caspase activation, % (test concentration not listed); 24,000 tested, under 10 active; AID 2465, 2010; in the data active means caspase activation above about 5.9%
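Evaluation: Caspase-3/7 activity from luminescence increase | Assay system: A1-2A-BIM mouse embryonic fibroblasts | Quantity: 2500 MEF cells/well | Medium: RPMI-1640 plus 10% FBS | Detection: Caspase-Glo 3/7 luminescence, 1 h at room temperature | Dosing: 50 nL compound per well, pinned | Timing: Cells settled overnight, compound exposure 3 h at 37 °C, 5% CO2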
INS-1E ATP HTS: protection of INS-1E cells from cytokine death, primary screen, ATP luminescence, single point; INS-1E cytokine-induced death, 48 h; normalised: neutral wells 0, positive control 100; protection from cytokine-induced ATP loss, % at 10 µM; 20,000 tested, 0.1% active;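 active means mean replicate protection from cytokine-induced ATP loss at least 50% and at least 75% of replicates each reaching 50%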
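assay system = INS-1E rat insulinoma cells | amount = 8000 cells per well | medium = phenol-red-free RPMI with 5% fetal bovine serum | doses = one compound concentration, pin transfer | timing = 48 h cytokine plus compound treatment, 10 min reagent incubation | also added = IL-1β, TNF-α and IFN-γ cytokine mix | signal = CellTiter-Glo luminescence measuring cellular ATP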
T cruzi intra: inhibitors of intracellular Trypanosoma cruzi, primary screen, cell-based, plate reader, single point, set 2. intracellular Trypanosoma cruzi in host cells. activity score (inhibition), % at 5.01 µM. 22,000 tested, 4.9% active. AID 651903, 2012; in the data active means activity score above about 55%;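 further: parasites and compound incubated about four days before reading; 0% = median of neutral control wells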
* hit, by the source's call; ? = inconclusive; nt = not tested or not shown. Many of the other results were omitted from the sample, so hits are more common in it than they were.

SMILES | A1 apoptosis 2 | INS-1E ATP HTS | T cruzi intra
O=C(N1CCCCC1)[C@]1(CCS(=O)(=O)c2ccccc2)N=C(c2ccc(OCCCO)cc2)O[C@@H]1c1ccccc1 | -1 | nt | nt
NC(=O)COc1ccc(/C=N/NC(=O)CCCCCCC(=O)NO)cc1 | 0 | nt | nt
COc1cccc(S(=O)(=O)N(C)C[C@@H]2Oc3ncc(C#Cc4ccc(C(F)(F)F)cc4)cc3C(=O)N([C@H](C)CO)C[C@@H]2C)c1 | nt | nt | 89*
C[C@@H]1CN([C@H](C)CO)C(=O)Cc2cc(NC(=O)Nc3ccc4c(c3)OCO4)ccc2O[C@@H]1CN(C)Cc1ccc(-c2ccccc2)cc1 | 0 | -29 | 62*
Cc1noc(C)c1NC(=O)N(C)C[C@@H]1OCc2cnnn2CCCC(=O)N([C@H](C)CO)C[C@H]1C | 1 | 8 | -5
C[C@H]1CN([C@@H](C)CO)C(=O)Cc2cc(NC(=O)Nc3ccc4c(c3)OCO4)ccc2O[C@H]1CN(C)Cc1ccc(-c2ccccc2)cc1 | nt | -39 | 76*
C[C@H](CO)N1C[C@H](C)[C@@H](CN(C)Cc2ccc(Oc3ccccc3)cc2)Oc2ccc(NC(=O)Nc3ccc(F)cc3)cc2CC1=O | 0 | nt | nt
C[C@@H]1CN([C@H](C)CO)C(=O)Cc2cc(NC(=O)Nc3ccccc3)ccc2O[C@@H]1CN(C)Cc1ccc(C(=O)Nc2ccccc2N)cc1 | -1 | 0 | 64*
C[C@H]1CN([C@@H](C)CO)C(=O)Cc2cc(NS(=O)(=O)c3ccc(Cl)cc3)ccc2O[C@H]1CN(C)CC1CCCCC1 | 3 | -18 | 73*
C[C@H]1CN([C@@H](C)CO)C(=O)c2cccc(NC(=O)Nc3ccc4c(c3)OCO4)c2O[C@@H]1CN(C)Cc1ccc(C(=O)Nc2ccccc2N)cc1 | -1 | 10 | 68*
COc1ccc(NC(=O)Nc2ccc3c(c2)CC(=O)N([C@H](C)CO)C[C@@H](C)[C@H](CN(C)Cc2ccc(Cl)c(Cl)c2)O3)cc1 | nt | -29 | ?
C[C@H]1CN([C@@H](C)CO)C(=O)Cc2cc(NS(=O)(=O)c3ccccc3)ccc2O[C@H]1CN(C)C(=O)Nc1cccc2ccccc12 | 1 | -1 | -13
C[C@H]1CN([C@@H](C)CO)C(=O)c2cc(NC(=O)C3CC3)ccc2O[C@@H]1CN(C)Cc1ccc2c(c1)OCO2 | 0 | 2 | 9
C[C@@H]1CN([C@@H](C)CO)C(=O)c2cccc(NC(=O)C3CCCCC3)c2O[C@H]1CN(C)Cc1ccc(C(F)(F)F)cc1 | -1 | -27 | 75*
C[C@H](CO)N1C[C@H](C)[C@H](CN(C)C(=O)Nc2cccc3ccccc23)Oc2ncc(-c3cccc(C(F)(F)F)c3)cc2C1=O | nt | nt | 62*
C[C@@H]1CCCCO[C@@H](CN(C)Cc2ccncc2)[C@@H](C)CN([C@H](C)CO)C(=O)c2cc(NC(=O)Nc3ccc(C(F)(F)F)cc3)ccc2O1 | nt | -3 | 57*
C[C@H](CO)N1C[C@H](C)[C@H](CN(C)C(=O)Nc2ccc3c(c2)OCO3)Oc2c(NC(=O)Nc3ccc(C(F)(F)F)cc3)cccc2C1=O | 1 | -46 | 63*
C[C@H]1CN([C@@H](C)CO)C(=O)Cc2cc(NS(=O)(=O)c3ccc(F)cc3)ccc2O[C@@H]1CN(C)S(=O)(=O)c1ccc(Cl)cc1 | 1 | 8 | 3
C[C@H](CO)N1C[C@H](C)[C@H](CN(C)CC2CC2)Oc2c(NC(=O)c3ccncc3)cccc2C1=O | 0 | 0 | -21
C[C@@H]1CN([C@H](C)CO)C(=O)c2cccc(NC(=O)c3ccncc3)c2O[C@@H]1CN(C)C(=O)Nc1ccccc1 | 1 | 1 | -22
C[C@H](CO)N1C[C@H](C)[C@@H](CN(C)Cc2ccccc2)Oc2ccc(NC(=O)Nc3ccc4c(c3)OCO4)cc2CC1=O | -1 | nt | nt
C[C@@H]1CN([C@@H](C)CO)C(=O)Cc2cc(NS(=O)(=O)c3ccc(Cl)cc3)ccc2O[C@@H]1CN(C)Cc1ccccc1 | -1 | -8 | 35
C[C@H](CO)N1C[C@H](C)[C@@H](CN(C)S(=O)(=O)c2ccccc2)Oc2ccc(N(C)C)cc2C1=O | -1 | -1 | 0
C[C@@H]1CN([C@H](C)CO)C(=O)Cc2cc(NC(=O)Cn3cnnn3)ccc2O[C@H]1CN(C)C(=O)NC1CCCCC1 | 0 | 14 | -25
COc1ccc(S(=O)(=O)Nc2ccc3c(c2)C(=O)N([C@H](C)CO)C[C@@H](C)[C@H](CN(C)C)OCCCC[C@@H](C)O3)cc1 | 0 | nt | nt
C[C@@H]1CCCCO[C@H](CN(C)Cc2ccc(Cl)c(Cl)c2)[C@@H](C)CN([C@H](C)CO)C(=O)c2cc(NS(=O)(=O)c3ccc(Cl)cc3)ccc2O1 | -2 | -14 | 64*
